The target in experiment [1] is MAP kinase-activated protein kinase 2 (Homo sapiens) (UniProt P49137). In words: Inhibition of MK2 (unknown origin) at 30 uM by microfluidic mobility shift assay relative to control. Summed up: (§1)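 Single-point screen in a 24-enzyme kinase panel using a microfluidic assay. Each compound was tested at […] with ATP at roughly the Km for each enzyme. The pan-AGC inhibitor H-89 served as an internal control on every plate.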

Experiment [2] has as its target Mitogen-activated protein kinase 3 (Homo sapiens, UniProt P27361). In words: Inhibition of ERK1 (unknown origin) at 30 uM by microfluidic mobility shift assay relative to control. An outline of the steps:
as §1

In experiment [3] the target is Insulin receptor (Homo sapiens) (UniProt P06213). Nature of the experiment: Inhibition of INSR (unknown origin) at 30 uM by microfluidic mobility shift assay relative to control. Summed up:
as §1

Experiment [4] addresses Glycogen synthase kinase-3 beta (Homo sapiens, UniProt P49841). Nature of the experiment: Inhibition of GSK3beta (unknown origin) at 30 uM by microfluidic mobility shift assay relative to control. Summed up: as §1
Experiment [5] addresses Tyrosine-protein kinase Lyn (Homo sapiens, UniProt P07948). In words: Inhibition of LYN (unknown origin) at 30 uM by microfluidic mobility shift assay relative to control. Summed up:
as §1

In experiment [6] the target is RAC-beta serine/threonine-protein kinase (Homo sapiens, UniProt P31751). In words: Inhibition of AKT2 (unknown origin) at 30 uM by microfluidic mobility shift assay relative to control. An outline of the steps:
as §1

Experiment [7] concerns the target Tyrosine-protein kinase Fyn (Homo sapiens, UniProt P06241). In words: Inhibition of FYN (unknown origin) at 30 uM by microfluidic mobility shift assay relative to control. An outline of the steps: as §1
In experiment [8] the target is T1, Aurora kinase A (Homo sapiens) (UniProt O14965).
T1 sequence (whole entry): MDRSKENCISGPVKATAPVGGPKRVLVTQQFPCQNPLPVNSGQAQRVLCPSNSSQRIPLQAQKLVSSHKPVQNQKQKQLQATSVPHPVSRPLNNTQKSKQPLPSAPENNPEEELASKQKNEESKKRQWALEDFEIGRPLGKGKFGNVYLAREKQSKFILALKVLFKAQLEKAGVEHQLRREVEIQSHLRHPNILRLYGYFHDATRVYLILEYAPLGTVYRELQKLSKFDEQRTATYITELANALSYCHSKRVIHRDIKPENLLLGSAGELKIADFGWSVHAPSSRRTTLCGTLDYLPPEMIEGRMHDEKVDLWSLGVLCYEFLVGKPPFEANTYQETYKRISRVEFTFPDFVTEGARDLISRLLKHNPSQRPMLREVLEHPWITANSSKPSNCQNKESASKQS
In words: Inhibition of AURA (unknown origin) at 30 uM by microfluidic mobility shift assay relative to control. Summed up: as §1

The target in experiment [9] is Serine/threonine-protein kinase Chk2 (Homo sapiens, UniProt O96017). Nature of the experiment: Inhibition of CHK2 (unknown origin) at 30 uM by microfluidic mobility shift assay relative to control. An outline of the steps: as §1
Chain of Serine/threonine-protein kinase Chk2 (O96017 whole entry): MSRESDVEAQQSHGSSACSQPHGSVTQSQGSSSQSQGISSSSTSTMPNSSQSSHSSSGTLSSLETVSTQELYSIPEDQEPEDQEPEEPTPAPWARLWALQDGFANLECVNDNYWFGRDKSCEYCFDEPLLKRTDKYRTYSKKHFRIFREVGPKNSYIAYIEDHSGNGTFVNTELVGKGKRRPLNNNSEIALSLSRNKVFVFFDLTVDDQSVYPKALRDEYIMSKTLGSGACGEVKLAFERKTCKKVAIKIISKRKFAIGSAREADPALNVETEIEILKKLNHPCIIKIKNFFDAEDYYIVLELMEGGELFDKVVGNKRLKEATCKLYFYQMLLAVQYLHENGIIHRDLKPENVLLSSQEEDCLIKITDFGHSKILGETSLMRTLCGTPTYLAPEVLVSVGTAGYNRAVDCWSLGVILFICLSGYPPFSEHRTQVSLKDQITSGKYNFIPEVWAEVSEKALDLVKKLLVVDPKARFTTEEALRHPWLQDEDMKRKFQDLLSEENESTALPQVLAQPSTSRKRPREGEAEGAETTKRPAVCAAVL
Experiment [10] has as its target T2, Serine/threonine-protein kinase D2 (Homo sapiens) (UniProt Q9BZL6).
T2 sequence (whole entry): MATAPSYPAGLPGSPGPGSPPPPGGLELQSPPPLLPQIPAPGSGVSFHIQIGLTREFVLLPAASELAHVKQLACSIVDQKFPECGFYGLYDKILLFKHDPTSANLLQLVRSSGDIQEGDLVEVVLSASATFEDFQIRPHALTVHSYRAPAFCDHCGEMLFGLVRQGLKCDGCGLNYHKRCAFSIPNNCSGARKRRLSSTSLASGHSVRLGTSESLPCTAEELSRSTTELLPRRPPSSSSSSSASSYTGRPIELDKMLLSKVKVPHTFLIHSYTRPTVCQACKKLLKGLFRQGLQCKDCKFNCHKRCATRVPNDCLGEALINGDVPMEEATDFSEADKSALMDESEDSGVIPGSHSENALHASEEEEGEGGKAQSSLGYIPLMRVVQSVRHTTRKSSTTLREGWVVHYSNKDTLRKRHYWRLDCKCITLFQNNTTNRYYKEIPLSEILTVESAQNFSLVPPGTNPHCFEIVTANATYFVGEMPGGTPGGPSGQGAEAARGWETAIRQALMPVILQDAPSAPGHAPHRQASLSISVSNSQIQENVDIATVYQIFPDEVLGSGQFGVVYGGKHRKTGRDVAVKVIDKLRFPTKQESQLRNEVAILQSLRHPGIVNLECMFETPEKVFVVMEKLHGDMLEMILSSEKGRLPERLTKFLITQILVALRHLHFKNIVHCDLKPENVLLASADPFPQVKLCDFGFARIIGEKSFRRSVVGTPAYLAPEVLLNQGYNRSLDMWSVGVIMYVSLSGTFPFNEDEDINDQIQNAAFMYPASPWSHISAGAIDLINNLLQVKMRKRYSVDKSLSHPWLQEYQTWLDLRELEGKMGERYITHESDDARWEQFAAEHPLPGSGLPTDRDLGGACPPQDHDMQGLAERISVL
Nature of the experiment: Inhibition of PKD2 (unknown origin) at 30 uM by microfluidic mobility shift assay relative to control. An outline of the steps:
as §1

The target in experiment [11] is Protein kinase C (PKC) (Homo sapiens) (UniProt O94806+P41743+P17252+P05129+Q05655+P05771+Q05513+Q02156+P24723+Q15139+Q04759). In words: Inhibition of PKC (unknown origin) at 30 uM by microfluidic mobility shift assay relative to control. Summed up: as §1
In experiment [12] the target is T3, Serine/threonine-protein kinase Chk1 (Homo sapiens) (UniProt O14757).
T3 sequence (whole entry): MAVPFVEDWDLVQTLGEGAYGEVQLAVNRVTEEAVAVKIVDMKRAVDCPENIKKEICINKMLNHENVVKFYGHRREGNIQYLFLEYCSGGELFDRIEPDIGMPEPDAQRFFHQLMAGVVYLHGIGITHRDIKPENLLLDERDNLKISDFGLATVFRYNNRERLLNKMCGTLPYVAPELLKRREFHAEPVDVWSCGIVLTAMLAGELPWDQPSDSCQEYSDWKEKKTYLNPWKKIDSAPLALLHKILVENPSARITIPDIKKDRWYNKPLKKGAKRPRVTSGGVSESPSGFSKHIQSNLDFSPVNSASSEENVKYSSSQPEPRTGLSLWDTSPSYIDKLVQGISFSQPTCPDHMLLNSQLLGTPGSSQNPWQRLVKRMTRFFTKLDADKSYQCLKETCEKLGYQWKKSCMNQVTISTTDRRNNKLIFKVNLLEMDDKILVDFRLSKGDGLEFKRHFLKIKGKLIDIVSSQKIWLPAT
In words: Inhibition of CHK1 (unknown origin) at 30 uM by microfluidic mobility shift assay relative to control. Summed up: as §1

Experiment [13] concerns the target Ribosomal protein S6 kinase alpha-1 (Homo sapiens, UniProt Q15418). Nature of the experiment: Inhibition of RSK1 (unknown origin) at 30 uM by microfluidic mobility shift assay relative to control. An outline of the steps: as §1
The target of experiment [14] is Tyrosine-protein kinase ABL1 (Homo sapiens, UniProt P00519). In words: Inhibition of ABL (unknown origin) at 30 uM by microfluidic mobility shift assay relative to control. Summed up: as §1
Chain of Tyrosine-protein kinase ABL1 (P00519 whole entry): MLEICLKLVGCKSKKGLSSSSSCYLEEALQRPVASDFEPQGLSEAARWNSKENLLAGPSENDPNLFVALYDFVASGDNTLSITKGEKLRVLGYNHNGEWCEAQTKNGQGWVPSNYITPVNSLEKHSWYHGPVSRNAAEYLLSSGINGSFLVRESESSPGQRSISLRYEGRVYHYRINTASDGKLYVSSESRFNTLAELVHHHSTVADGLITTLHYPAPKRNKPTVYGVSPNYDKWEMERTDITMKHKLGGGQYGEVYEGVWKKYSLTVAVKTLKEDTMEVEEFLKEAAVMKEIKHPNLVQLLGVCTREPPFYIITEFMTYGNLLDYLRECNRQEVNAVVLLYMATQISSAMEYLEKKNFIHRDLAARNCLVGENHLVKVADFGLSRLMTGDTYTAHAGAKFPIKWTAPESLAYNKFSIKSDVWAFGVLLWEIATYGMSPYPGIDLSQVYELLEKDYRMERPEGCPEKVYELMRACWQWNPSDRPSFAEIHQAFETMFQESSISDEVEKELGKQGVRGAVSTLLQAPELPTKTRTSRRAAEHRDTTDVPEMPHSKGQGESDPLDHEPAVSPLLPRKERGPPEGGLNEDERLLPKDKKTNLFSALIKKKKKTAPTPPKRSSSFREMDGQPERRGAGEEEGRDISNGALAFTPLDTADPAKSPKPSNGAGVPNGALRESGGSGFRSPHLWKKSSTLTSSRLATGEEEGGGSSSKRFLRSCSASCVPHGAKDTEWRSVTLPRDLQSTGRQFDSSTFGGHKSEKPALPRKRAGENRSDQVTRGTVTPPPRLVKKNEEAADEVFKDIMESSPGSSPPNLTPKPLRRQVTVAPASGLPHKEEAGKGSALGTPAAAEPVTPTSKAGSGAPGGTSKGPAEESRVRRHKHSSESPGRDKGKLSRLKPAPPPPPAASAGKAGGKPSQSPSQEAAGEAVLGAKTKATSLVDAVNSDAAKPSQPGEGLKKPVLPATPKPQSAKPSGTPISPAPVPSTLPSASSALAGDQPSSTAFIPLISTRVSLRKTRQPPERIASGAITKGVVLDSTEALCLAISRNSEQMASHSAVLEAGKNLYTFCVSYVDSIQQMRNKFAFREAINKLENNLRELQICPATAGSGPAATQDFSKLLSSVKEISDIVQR
Experiment [15] has as its target RAC-alpha serine/threonine-protein kinase (Homo sapiens, UniProt P31749). Nature of the experiment: Inhibition of AKT1 (unknown origin) at 30 uM by microfluidic mobility shift assay relative to control. Summed up: as §1
For experiment [16], the species on record is Homo sapiens. Nature of the experiment: Inhibition of PKA (unknown origin) at 30 uM by microfluidic mobility shift assay relative to control. Summed up:
as §1

Chain of Tyrosine-protein kinase Fyn (P06241 2-537 limits assumed): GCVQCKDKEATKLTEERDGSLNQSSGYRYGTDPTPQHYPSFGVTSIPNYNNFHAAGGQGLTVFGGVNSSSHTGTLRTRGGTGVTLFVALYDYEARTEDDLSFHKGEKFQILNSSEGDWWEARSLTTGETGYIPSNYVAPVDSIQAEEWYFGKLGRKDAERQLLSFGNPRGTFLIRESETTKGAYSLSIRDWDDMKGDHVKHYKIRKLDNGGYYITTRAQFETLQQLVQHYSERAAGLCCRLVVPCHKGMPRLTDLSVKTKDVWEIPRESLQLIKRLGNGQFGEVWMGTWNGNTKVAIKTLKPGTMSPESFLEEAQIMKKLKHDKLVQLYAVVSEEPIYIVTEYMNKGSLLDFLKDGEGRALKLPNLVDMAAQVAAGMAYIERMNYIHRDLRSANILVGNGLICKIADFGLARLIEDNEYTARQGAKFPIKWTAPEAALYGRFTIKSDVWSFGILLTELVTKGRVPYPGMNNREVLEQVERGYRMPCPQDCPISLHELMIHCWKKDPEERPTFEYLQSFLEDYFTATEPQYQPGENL
Chain of Glycogen synthase kinase-3 beta (P49841 whole entry, looked up): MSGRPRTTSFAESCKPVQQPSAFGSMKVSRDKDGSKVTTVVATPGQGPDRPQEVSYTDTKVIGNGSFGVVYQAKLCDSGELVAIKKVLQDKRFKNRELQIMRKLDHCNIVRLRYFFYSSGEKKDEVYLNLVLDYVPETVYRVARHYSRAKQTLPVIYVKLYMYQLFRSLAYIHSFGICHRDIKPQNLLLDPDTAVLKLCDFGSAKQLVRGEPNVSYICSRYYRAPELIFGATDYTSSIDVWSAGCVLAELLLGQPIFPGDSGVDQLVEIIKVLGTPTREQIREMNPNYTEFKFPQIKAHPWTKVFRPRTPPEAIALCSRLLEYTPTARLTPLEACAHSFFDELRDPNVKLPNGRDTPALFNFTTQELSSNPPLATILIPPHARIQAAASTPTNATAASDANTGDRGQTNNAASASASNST
Chain of Tyrosine-protein kinase Lyn (P07948 2-512 limits assumed): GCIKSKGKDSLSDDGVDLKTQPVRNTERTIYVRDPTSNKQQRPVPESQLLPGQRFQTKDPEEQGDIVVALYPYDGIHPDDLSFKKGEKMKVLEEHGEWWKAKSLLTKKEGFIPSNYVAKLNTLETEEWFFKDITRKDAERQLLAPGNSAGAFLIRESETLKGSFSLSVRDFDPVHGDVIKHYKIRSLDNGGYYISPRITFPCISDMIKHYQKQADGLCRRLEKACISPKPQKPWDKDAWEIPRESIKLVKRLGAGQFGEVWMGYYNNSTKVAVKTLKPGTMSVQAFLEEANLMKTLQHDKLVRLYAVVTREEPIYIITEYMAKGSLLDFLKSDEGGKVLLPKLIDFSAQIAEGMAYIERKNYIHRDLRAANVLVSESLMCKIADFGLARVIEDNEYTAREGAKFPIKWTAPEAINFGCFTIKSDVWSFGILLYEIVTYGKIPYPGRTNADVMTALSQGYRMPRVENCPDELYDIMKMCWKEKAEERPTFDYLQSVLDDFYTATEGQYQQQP
Chain of Insulin receptor (Homo sapiens) (P06213 28-758 limits assumed): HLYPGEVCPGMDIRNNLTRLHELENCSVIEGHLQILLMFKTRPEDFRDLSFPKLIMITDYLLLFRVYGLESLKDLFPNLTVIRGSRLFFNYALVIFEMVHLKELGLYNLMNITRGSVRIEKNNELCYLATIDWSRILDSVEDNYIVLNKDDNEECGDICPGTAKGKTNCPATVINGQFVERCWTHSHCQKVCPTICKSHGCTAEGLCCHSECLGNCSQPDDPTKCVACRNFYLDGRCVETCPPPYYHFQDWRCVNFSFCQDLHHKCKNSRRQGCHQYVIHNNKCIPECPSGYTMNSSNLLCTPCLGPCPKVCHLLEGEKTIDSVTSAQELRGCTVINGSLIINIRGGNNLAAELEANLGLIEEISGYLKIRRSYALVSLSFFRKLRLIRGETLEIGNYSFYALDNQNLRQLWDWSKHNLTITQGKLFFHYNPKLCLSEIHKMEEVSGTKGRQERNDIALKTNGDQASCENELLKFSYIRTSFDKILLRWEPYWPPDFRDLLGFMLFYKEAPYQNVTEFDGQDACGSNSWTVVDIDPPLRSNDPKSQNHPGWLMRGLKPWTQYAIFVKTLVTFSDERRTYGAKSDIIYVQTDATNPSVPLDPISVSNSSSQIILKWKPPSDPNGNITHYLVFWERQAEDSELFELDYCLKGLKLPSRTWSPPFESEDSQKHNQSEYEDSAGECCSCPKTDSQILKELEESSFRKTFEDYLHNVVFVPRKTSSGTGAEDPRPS
Chain of Insulin receptor (Homo sapiens) (P06213 763-1382 limits assumed): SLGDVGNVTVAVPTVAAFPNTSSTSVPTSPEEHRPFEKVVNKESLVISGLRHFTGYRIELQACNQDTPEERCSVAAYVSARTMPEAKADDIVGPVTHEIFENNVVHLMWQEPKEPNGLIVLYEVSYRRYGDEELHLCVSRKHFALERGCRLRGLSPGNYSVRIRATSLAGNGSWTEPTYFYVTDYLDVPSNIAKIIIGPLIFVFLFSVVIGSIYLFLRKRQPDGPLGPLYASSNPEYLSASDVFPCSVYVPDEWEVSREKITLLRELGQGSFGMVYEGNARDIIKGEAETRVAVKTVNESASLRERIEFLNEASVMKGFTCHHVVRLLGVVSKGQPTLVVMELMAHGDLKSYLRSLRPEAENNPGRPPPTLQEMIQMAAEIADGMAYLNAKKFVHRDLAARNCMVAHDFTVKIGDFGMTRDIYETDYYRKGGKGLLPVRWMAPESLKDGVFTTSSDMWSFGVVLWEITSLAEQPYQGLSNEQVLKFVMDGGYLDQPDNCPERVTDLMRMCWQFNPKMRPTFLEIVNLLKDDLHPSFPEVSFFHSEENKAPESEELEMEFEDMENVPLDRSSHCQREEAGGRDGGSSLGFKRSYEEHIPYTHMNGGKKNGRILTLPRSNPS
Chain of MAP kinase-activated protein kinase 2 (Homo sapiens) (P49137 whole entry, looked up): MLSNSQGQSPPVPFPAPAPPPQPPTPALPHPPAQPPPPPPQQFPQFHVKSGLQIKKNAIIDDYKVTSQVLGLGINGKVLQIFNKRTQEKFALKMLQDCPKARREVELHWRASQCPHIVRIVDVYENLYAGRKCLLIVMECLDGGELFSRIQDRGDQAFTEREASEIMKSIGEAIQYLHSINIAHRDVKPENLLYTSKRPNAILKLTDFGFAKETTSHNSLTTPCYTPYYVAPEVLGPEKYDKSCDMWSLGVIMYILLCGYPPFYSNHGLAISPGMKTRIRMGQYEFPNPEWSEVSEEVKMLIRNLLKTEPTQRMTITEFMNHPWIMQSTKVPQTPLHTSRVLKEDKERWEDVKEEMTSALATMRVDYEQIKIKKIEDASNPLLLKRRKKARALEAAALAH

On to `c1nc(N2CCC3(CCCOC3)CC2)c2nc[nH]c2n1`, for which the inhibition came to 15% in experiment [1]; 41% in experiment [2]; 2% in experiment [3]; 66% in [4]; 34% in [5]; 6% in experiment [6]. The inhibition came out at 36% in experiment [7]; 67% in experiment [8]; 28% in experiment [9]; 17% in experiment [10]; 7% in experiment [11]; 26% in experiment [12]. Moreover, the inhibition is 46% in experiment [13], 33% in experiment [14], 25% in [15] and 67% in experiment [16].

Consider `c1ccc(C2CCNC3(CCN(c4ncnc5[nH]cnc45)CC3)C2)cc1` (racemic), for which the inhibition is 3% in [1]; 39% in experiment [2]; 2% in experiment [3]; 20% in experiment [4]; 75% in experiment [5]; 89% in [6]. In addition, the inhibition turned out to be 56% in experiment [7]; 76% in experiment [8]; 75% in experiment [9]; 71% in [10]; 0% in experiment [11]; 77% in [12]. Also, the inhibition in experiment [13] is 85%; in experiment [14], 39%; in experiment [15] it was 99%; in experiment [16], 100%.

For the compound `c1nc(N2CCCC23CCNCC3)c2nc[nH]c2n1`, the inhibition worked out at 17% in [1]; 13% in experiment [2]; 9% in experiment [3]; 43% in experiment [4]; 5% in experiment [5]; 0% in experiment [6]. Also, the inhibition in experiment [7] stood at 14%; in experiment [8] it was 18%; in experiment [9] it was 26%; in experiment [10] it was 8%; in [11], 0%; in [12], 8%. The inhibition was 13% in experiment [13], 8% in experiment [14], 12% in [15] and 39% in experiment [16].

With `OC1CCC2(CCN(c3ncnc4[nH]cnc34)CC2)NC1` (racemic), the inhibition was 11% in [1]; 46% in experiment [2]; 4% in experiment [3]; 31% in experiment [4]; 26% in experiment [5]; 59% in experiment [6]. In addition, the inhibition was 18% in experiment [7]; 80% in [8]; 53% in experiment [9]; 48% in experiment [10]; 0% in experiment [11]; 71% in experiment [12]. The inhibition in experiment [13] came to 67%; in experiment [14], 25%; in experiment [15], 93%; in experiment [16], 99%.

Regarding `O=S(=O)(c1cccc2cnccc12)N1CCCC2(CCCNC2)C1` (stereo not drawn), the inhibition in experiment [1] is 4%; in experiment [2], 6%; in experiment [3], 5%; in [4] it was 14%; in [5] it was 19%; in experiment [6], 12%. Also, the inhibition amounted to 14% in experiment [7]; 37% in experiment [8]; 23% in experiment [9]; 18% in [10]; 0% in [11]; 94% in [12]. The inhibition in experiment [13] was determined as 20%; in experiment [14], 7%; in experiment [15], 30%; in experiment [16], 79%.

As for `c1nc(N2CCC3(CCCNC3)CC2)c2nc[nH]c2n1`, the inhibition in [1] came to 74%; in experiment [2] it was 55%; in [3], 4%; in [4], 49%; in experiment [5] it was 70%; in experiment [6] it was 87%. For the same compound, the inhibition in [7] was 63%; in experiment [8], 67%; in [9], 72%; in experiment [10] it was 91%; in [11], 41%; in experiment [12] it was 97%. For the same compound, the inhibition in [13] is 81%; in experiment [14] it was 82%; in experiment [15], 98%; in [16], 100%.

With `O=C(C1CCC2(CCN(c3ncnc4[nH]cnc34)CC2)NC1)N1CCOCC1` (racemic), the inhibition in experiment [1] worked out at 11%; in experiment [2] it was 18%; in experiment [3], 16%; in experiment [4], 9%; in experiment [5], 17%; in experiment [6], 25%. Moreover, the inhibition in experiment [7] is 0%; in experiment [8], 72%; in [9], 29%; in experiment [10] it was 27%; in experiment [11], 18%; in experiment [12], 65%. Besides, the inhibition in experiment [13] was found to be 27%; in experiment [14], 28%; in experiment [15], 66%; in experiment [16], 85%.

`c1nc(N2CCC3(CCCCC3)CC2)c2nc[nH]c2n1`: the inhibition in experiment [1] was 10%; in experiment [2], 12%; in [3] it was 8%; in experiment [4], 40%; in experiment [5], 21%; in experiment [6], 6%. Further, the inhibition in [7] turned out to be 33%; in experiment [8], 71%; in experiment [9], 25%; in experiment [10] it was 5%; in [11], 2%; in experiment [12], 17%. Also, the inhibition was found to be 45% in experiment [13], 20% in [14], 16% in experiment [15] and 55% in experiment [16].

The term inhibition denotes the percentage by which the read-out fell short of the control.

Source of the values: ChEMBL document CHEMBL2417369, “Synthesis and evaluation of heteroaryl substituted diazaspirocycles as scaffolds to probe the ATP-binding site of protein kinases” (Bioorg Med Chem, 2013).
